Measured values of several laboratories.
Protocols differ between the studies behind these lines.
ABCB1: ATP-dependent translocase ABCB1 (ABCB1, Homo sapiens, UniProt P08183)

SMILES | tested on | assay | system | setting | measurement | value
Cc1cc(-c2ccc(C(F)(F)F)cn2)[nH]c1C(=O)N[C@@H](CN)c1ncc(CO)s1 | Cf2Th-CCR5 | cell growth or viability, MTS |  | 48 h | CC50 | > 47 µM
CC1(C)CCC2(CC1)N[C@@H](C(=O)N[C@@H]1CC[C@@H](C(N)=O)OC1)[C@H](c1ccnc(Cl)c1F)[C@]21C(=O)Nc2cc(Cl)ccc21 | ABCB1 |  | Caco-2 | 10 µM, 2 h | efflux ratio | 9.3
COCCc1ccc(OCC(O)CNC(C)C)cc1 (centres unmarked) | ABCB1 |  | MDCK-MDR1 | 5 µM | Papp B→A | 31.5 ×10⁻⁶ cm/s
Cc1cc(-c2ccc(C(F)(F)F)cn2)[nH]c1C(=O)N[C@H](CN)c1nc(CO)cs1 | Cf2Th-CCR5 | cell growth or viability, MTS |  | 48 h | CC50 | > 47 µM
CC1=NN(c2ccc(C)c(C)c2)C(=O)/C1=N\Nc1cccc(-c2cccc(C(=O)O)c2)c1O | LN-229 | cell growth or viability |  | 72 h | IC50 | 20 to 30 µM
CC[C@H](C)[C@H](NC(=O)[C@H](Cc1ccccc1)NC(=O)[C@H](Cc1ccc(O)cc1)NC(=O)[C@@H]1CCCN1C(=O)[C@@H](N)Cc1ccc(O)cc1)C(=O)N1CCC[C@H]1C(=O)N[C@@H](CC(C)C)C(=O)N[C@H](CCCCN)C(=O)NCC(=O)NCC(=O)N[C@@H](CCC(=O)O)C(=O)N[C@H](C(=O)N[C@@H](CC(N)=O)C(=O)N[C@@H](CC(C)C)[C@@H](O)CC(=O)N[C@H](C(=O)N[C@@H](C)C(=O)N[C@@H](CCC(=O)O)C(=O)N1CCC[C@@H]1C(=O)N[C@@H](CCCCNC(=O)CCC(=O)O[C@H]1CC[C@@]2(C)C(=CC[C@H]3[C@@H]4CC[C@H]([C@H](C)CCCC(C)C)[C@@]4(C)CC[C@@H]32)C1)C(N)=O)C(C)C)C(C)C |  |  | aqueous buffer | pH 6.5 | thermodynamic solubility | < 1 µg/mL
O=C(O)CSc1nnc(Br)n1-c1ccc(C2CC2)c2ccccc12 | Multidrug and toxin extrusion protein 2 (SLC47A2, Homo sapiens, UniProt Q86VL8) | transporter uptake, inhibitor | HEK293 | 1 µM, 2 min | inhibition | -21%
CC[C@@H]1CN(C(=O)NCC(F)(F)F)C[C@@H]1c1cnc2cnc3[nH]ccc3n12 |  |  | beagle dog, plasma | oral, 1 mg/kg, single dose | MRT(0-t) | 9.27 h
O=C(CCCCCCC(=O)Nc1ccc(CC[18F])cc1)NO | LNCaP |  | male nude, tumour | intravenous, 2 h, tumour-bearing | tracer uptake | 1.5 %ID/g
COc1ccc(S(=O)(=O)ON=C2C=C(C)C(=O)C(C)=C2)cc1 | LNCaP | cell growth or viability |  |  | CC50 | 3.54 µM
CCn1cnc2c(=O)[nH]c(N)nc21.NCCNCCN.[Pt+2] | Jurkat | cell growth or viability, WST-1 |  |  | IC50 | > 100 µM
C[C@]12CCCN1CC1=NNC(=O)c3cc(F)cc4[nH]c2c1c34 | ABCB1 |  | MDCK-MDR1 | 1 µM | Papp B→A | 36.4 ×10⁻⁶ cm/s
CC(C)CCC[C@@H](C)[C@H]1CC[C@H]2[C@@H]3CC=C4C[C@@H](OC(=O)CCC(=O)NCCCC[C@H](NC(=O)[C@H]5CCCN5C(=O)[C@H](CCC(=O)O)NC(=O)[C@H](C)NC(=O)[C@@H](NC(=O)C[C@H](O)[C@H](CC(C)C)NC(=O)[C@H](CC(N)=O)NC(=O)[C@@H](NC(=O)[C@H](CCC(=O)O)NC(=O)CNC(=O)[C@@H](CCCCN)NC(=O)CNC(=O)[C@H](CC(C)C)NC(=O)[C@@H]5CCCN5C(=O)[C@@H](CCCCN)NC(=O)[C@H](Cc5ccccc5)NC(=O)[C@H](Cc5ccc(O)cc5)NC(=O)[C@@H]5CCCN5C(=O)[C@@H](N)Cc5ccc(O)cc5)C(C)C)C(C)C)C(N)=O)CC[C@]4(C)[C@H]3CC[C@]12C |  |  | aqueous buffer | pH 6.5 | thermodynamic solubility | > 500 µg/mL
O=C1CC(N(CCc2ccccc2)C(=S)Nc2ccccc2)C(=O)N1c1ccc(Br)cc1 (centres unmarked) | Jurkat | cell growth or viability, ATP luminescence |  | 18 h | CC50 | < 20 µM
